From the EternaBench riboswitch data

Test system: MS2 coat protein
Assay: apparent Kd, MS2 coat protein; higher = weaker binding; RNA-MaP array; FMN 200 µM where present
Summary of the method: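 The apparent Kd is reported as the median of filtered per-cluster binding-curve fits. To get these curves, designs transcribed by stalled E. coli RNA polymerase on Illumina sequencing-chip clusters were titrated with SNAP-549-labelled MS2 coat protein from 0.7 or 1.5 nM, doubling to 3 µM. Titrations were run without and then with constant ligand in 100 mM Tris-HCl pH 7.5, 80 mM KCl, 4 mM MgCl2, BSA, DTT, yeast tRNA and Tween-20, and green signal was normalised to red-channel RNA signal and control-cluster median Fmax.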

[1] = designed as: ON switch for flavin mononucleotide, no ligand
[2] = ligand present: flavin mononucleotide, designed as: ON switch for flavin mononucleotide
[3] = designed as: OFF switch for flavin mononucleotide, no ligand
[4] = ligand present: flavin mononucleotide, designed as: OFF switch for flavin mononucleotide

| Sequence | apparent Kd [1] [µM] | apparent Kd [2] [µM] | apparent Kd [3] [µM] | apparent Kd [4] [µM] |
| --- | --- | --- | --- | --- |
| AAUUGGAUCCAGAAGGCAUGGACGACCCGUCAAAUUAACAUGAGGAUCACCCAUGUCAAAAGACAUGAGGAUAUGGAUCCUAAA | 0.869 | 0.0284 |  |  |
| UUCAGCUCGUGAGGAUAUACAUGUGCUGGAAACAGCACUAUUGAGUUCACAUGAGGAUCACCCAUGUAGAAGGCACGAGCUGAG |  |  | 0.0152 | 0.0279 |
| AAAAAACAUGAGGAUCACCCAUGUAAAAAAAUGGGAGGAUAUACAAAAACAAAAAAAAAAGUAGAAGGCCUGAAAA | 0.387 | 0.0638 |  |  |
| UCCUCUGUAUGAGGAUAUCCGAAUACGUGAGGCGCUGCCGGCUCAUCAUCAGGAGAAGGCAUACAUGAGGAUCACCCAUGUCGA |  |  | 0.141 | 0.0633 |
| CAUGAUUGGGAAGGAUAUUGACCUAGUUAGUGCCGAGAAGGUCCCUUUCACAUGAGGAUCACCCAUGUGAGACUGGUGUUCGAG |  |  | 0.0265 | 0.0504 |
| GGACGUCACAUGAACAUGAGGAUCACCCAUGUAAAUUCUCAUGAGGAUAUGGAACCUAAUUGGUUCCAGAAGGCAUGGACGUCC | 1.27 | 0.381 |  |  |
| CUCAAGUUAGGAUAUUGACGCCCAAGACGGCGUCUUGGGCACAAGAAGGGACAUGAGGAUCACCCAUGUCAAUA |  |  | 0.0241 | 0.0277 |
| UGUCGGAGCAGAGGAUAUAUACAUGAGGAUCACCCAUGUAAAUGAAUGAGCUGGAAACAGCAAGUAUAGAAGGCUGCUCCGACA |  |  |  | 0.0165 |
| ACAUGAGGAUCUCCCAUGUAAAAUUAGGAUAUAUAACUGCACAUGAGGAUCACCCAUGUUUUACCGUAGAAGGGAUAAAUAAUU | 1.01 | 0.567 |  |  |
| AGAGAAUAGGUAGGAUAUCUUAAUAGAAAGAAUAGAGAAGGACCACAUGAGGAUCACCCAUGUGAAGUCUUGAGACUACAUGGU |  |  | 0.0181 | 0.0229 |
| AUUAUACAUGAGGAUCACCCAUGUAAUUAAUUAAUUAAGAUCUAGGAUAUCAGCUCGUUUAGAGCUGAGAAGGAGAUCACAUGU | 0.0301 | 0.0187 |  |  |
| AUCAGCUCGUCAGGAUAUACGUCACUGCGUCAGCAGUGUGGUAAGAUCACAUGAGGAUCACCCAUGUAGAAGGGACGAGCUGAG |  |  | 0.0141 | 0.284 |
| CGAUAACAUAGUUAUCCGUAACGGACAUGAGGAUCACCCAUGUAGGAUAUGUUACUCAACGAGUAACAGAAGGACAUGAGUCCU |  |  | 0.0118 | 0.054 |
| GUAUGGGUAGAAGGACAUGAGGAUCACCCAUGUUGUGUGUCUAAGGAUAUUAGAGAAGAUUGACGUAAGAAGGUAGAUGUGUGG |  |  | 0.0942 | 0.0808 |
| AAAAUAGCAGGAUAUACAUGAGGAUCACCCAUGUUUAUUGGGCACUUGCUGACGUCGUGUAGAAGGGUUACGAC |  |  | 0.0205 | 0.0188 |
| GUGGCUUAUGAGAAGGCGAUCAUGAAACAUGAUCGAGGAUAUCAUGUAAACAUGAGGAUCACCCAUGUAUGGGUAUUAUGCUAC | 0.291 | 0.0539 |  |  |
| CCUAAGGAGACAGGAUAUAGCGUGGUGGCCGGGCUCCAACGGCGAGCGGCGCUAGAAGGGUCACUACAUGAGGAUCACCCAUGU | 0.0102 | 0.0109 |  |  |
| GGUUGUCAUAGUCAUCCUUUCCGUACAUGAGGAUCACCCAUGUAGGAUAUGCUACUCACAGUGUAGCAGAAGGGCGUGUGUCUU |  |  | 0.0166 | 0.0175 |
| UGGUACUAGGGAGGAUAUGGGAAGAUACAUGAGGAUCACCCAUGUUUCAGAAUGCCGAGAGGCAACUAGAAGGCCCUAGUACCU | 0.0597 | 0.00638 |  |  |
| AAGAUGCGGAUAGGAUAUGGAAAGAAGGAAAGACCAGAAGGAUUGGUCAUAUAACAUGAGGAUCACCCAUGUAUAUGUUGUGAA |  |  | 0.0178 | 0.0177 |
| ACAUGAGGAUCACCCAUGUAUUACAUGGUUAAGUUUAUUAACAGAAGGCGAAAAUACCACUUUUUCGAGGAUAUGUUUUCUAUA |  |  | 0.0474 | 0.0616 |
| GCGUAACAUGAGGAUCACCCAUGUACCCGAGAAUUCGGGUCGAGAAGGGUGACCGGUCGUUUGGCACAGGAUAUCGACGUUGUG | 0.0194 | 0.0145 |  |  |
| CUGAUGUCAGGAUAUCAGAAAAGGUGCAAGGACGCACCAAAUGAGAAGGGACAUGAGGAUCACCCAUGUAAAAC |  |  | 0.025 | 0.122 |
| GUUAGACAUGAGGAUCACCCAUGUGAGGAUAUGAUGCGAUCGUGCUGACAUGAUCGCAUCAGAAGGCACAUAUG |  |  | 0.133 | 0.19 |
| CGUAUACAUGAGGAUCACCCAUGUGAGGAUAUGCUUUAUUAUUAUUAUUAUUAUUGUUGCAGAAGGUACAUUGC |  |  | 0.0235 | 0.0182 |
| GUAGCAUAAUUAGGAUAUUCAGCGAAUAGAUUGACAUGAGGAUCACCCAUGUGGCGAAAGCCGAGGGAGAAGGGAUAAUGCUAC | 0.157 | 0.0611 |  |  |
| AAUAUGAGCUGGAAUAAAACCUGAACAUGAGGAUCACCCAUGUAGGAUAUCAGCACGAUAAGUGCUGAGAAGGACAACCAGCUC |  |  | 0.014 | 0.0146 |
| AAUAAUAAGGAGGAUAUCGUAUCGGAAACGAUACGAGAAGGUCUAACAUGAGGAUCACCCAUGUUCCUCAAUAA |  |  | 0.0408 | 0.0546 |

| Sequence | apparent Kd [1] [µM] | apparent Kd [2] [µM] | apparent Kd [3] [µM] | apparent Kd [4] [µM] |
| --- | --- | --- | --- | --- |
| GGGCUGUCAGGAUAUGGGUUUGGGCCCGAAAGGGCCCGGGCCCAGAAGGGACAUGAGGAUCACCCAUGUGGCCC |  |  | 0.0321 | 0.0338 |
| AGUCGGAGCAGAGGAUAUACAUGAGGAUCACCCAUGUAAAUGGAAUAAGCCUGGAAACAGGCAAUGUAGAAGGCUGCUCCGACA |  |  | 0.075 | 0.716 |
| GGAUUACAUGAGGAUCACCCAUGUGAGGAUAUCGAUGUCCUGGGUGGAGUGCGGGACUCGAGAAGGCACUUGGA |  |  | 0.0605 | 0.229 |
| CUUUUGUGAGGAUAUUAUUAGUAAAUAAAUAAAAUUACUACUGAGAAGGCACAUGAGGAUCACCCAUGUUCCUC |  |  | 0.0243 | 0.108 |
| AAAAAAAAAAGGCAGGAUAUUCAAAAAAAAACAUGAGGAUCACCCAUGUAAAAAAAAAAAAAAUGGAAGAAGGGCCAAAAAAAAAA | 0.0211 | 0.0225 |  |  |
| AAAUUUAACGAAGGAUAUACUAACAUGAGGAUCACCCAUGUGUGCUUUGUGUUGCUGAAAUUCGGGUAGAAGGUCGUAUACAUA |  |  | 0.0828 | 0.118 |
| GUUGAAGUCACAGGAUAUACGUCGUCUGUUGCCGUAGAAGGGUGAACUCAGCCUGACCGUGACAUGAGGAUCACCCAUGUGACC | 0.0153 | 0.0196 |  |  |
| GUCGUGUGAGGAUAUGGAUAGUAGCAGUGGCGGUCGGCGACCUAGAAGGCACAUGAGGAUCACCCAUGUAAGAG |  |  | 0.0406 | 0.0378 |
| CCGACUUACUAGGAUAUCAGAGUCGAAAGACUCUGAGAAGGAGUAACAUGAGGAUCACCCAUGUGUCCUAUCGG |  |  | 0.0233 | 0.0777 |
| GACACUAUGUUUGUCAGAUAGAGAGAGGAUAUGGCUCAUGAGACAUGAGGAUCACCCAUGUAUAAUCAGAAGGCUCGAGUAGGA | 0.0125 | 0.00956 |  |  |
| UGCAUCAAUGAAGGAUAUCUAUGUCCAACAUGAGGAUCACCCAUGUUGAGGAUUACCUAUGUGUAGGAGAAGGUCAAUAUAACU | 0.00667 | 0.00612 |  |  |
| GUGAAGGUAGGAUAUACGAUAAUAUAGGGUAGAUAUAUAACACAUGAGGAUCACCCAUGUAGAAGGACCAAGUG |  |  | 0.0463 | 0.11 |
| GAAAAGAAAGGAUAUACAGGGAAAUGAACCGCACGUAAACCACAUGAGGAUCACCCAUGUAGAAGGUUCAGUGC |  |  | 0.0107 | 0.0144 |
| GAGGCGCUAGCAGGAUAUGUACAUGAGGAUCACCCAUGUAAAUCUUUUUCUGGUGAAGCGCAAGUAUAGAAGGGCUAACGCUGG |  |  | 0.00907 | 0.0188 |
| CAGUACUGAGGAUAUACAUGAGGAUCACCCAUGUGUUCCAGCUAGGGAACUAGCAAAAGUAGAAGGCAGUACUG |  |  | 0.0224 | 0.437 |
| ACUGUCGCGUGAGGAUAUGGUCUGCAGUGCUGACCAGAAGGCAUGUCGAUAGACAUGAGGAUCACCCAUGUGGUUAGGGCGGCA | 0.933 | 0.467 |  |  |
| CGCAACUCUGCACAGGUCAACAUGAGGAUCACCCAUGUAUUGAGAAGGAGGAAGAAGAGAGAUUCCUAGGAUAUCAGAGUUGCG |  |  | 0.00645 | 0.00674 |
| GGACGUCAGAUUAACAUGAGGAUCACCCAUGUCUUUUGACAUGAGGAUAUGGUUGGUAAUUCCAACCAGAAGGCAUGGACGUCC | 1.1 | 0.125 |  |  |
| GGCAAGUGAGGAUAUCACCACGGCGUGGGCACCACGGCCAGUGAGAAGGCACAUGAGGAUCACCCAUGUGAUCA |  |  | 0.088 | 0.541 |
| CGUUUAUUUAUUGGAUUAUAUUAUGAGGAUAUCAAUAUUUAUUACAUGAGGAUCACCCAUGUUAAUGAGAAGGCAUAAUUAACG | 0.00999 | 0.00668 |  |  |
| ACAUGAGGAUCACCCAUGUUUUUCGGGUACUCUUUUUACAGCAAGGAUAUGCAUUAUUUUUUUACGCAGAAGGUGCUUUACGUC |  |  | 0.114 | 0.196 |
| AAGAAGACAGGAUAUACAUGAAAGAAAGAAAAGAAAAGAAAACAUGAGGAUCACCCAUGUAGAAGGGUCAAGAA |  |  | 0.0465 | 0.0592 |
| ACAUGAGGAUCACCCAUGUGAACAUAGGAUAUUGGUGAUCAGGCGUGUUAUACAGGAUAUGUCUGCGAGAAGGGUGCACGUUGC | 0.676 | 0.231 |  |  |
| AAAAAGUCAGGAUAUGGAAAAAAAAAAAAAAAAAAAAAAAACCAGAAGGGACAUGAGGAUCACCCAUGUAAAAA |  |  | 0.0715 | 0.0438 |
| ACAUGAGGAUCACCCAUGUUCACAUAGGAUAUUGAUUAUAUUGGUUUAAGAAUAGUAAUUAACCUCAAGAAGGAUGCCUGAUCU | 0.0149 | 0.012 |  |  |
| GGAUAUGUCGUCUACAUGAGGAUCACCCAUGUCGAUAGACAUGAGGAUAUCGAUAAGAAUUGUAUCGAGAAGGUAUGUAGGUCC | 0.023 | 0.0302 |  |  |
| AACACACAUGAGGAUCACCCAUGUGAGGAUAUCAUGCUUCGUAGUAAACUACGAAGUGUGAGAAGGCACAUGUU |  |  | 0.0624 | 0.193 |
